Bioassay records (PubChem BioAssay)
Hits are enriched below; roughly 5.5% of the tested compounds scored in any of these assays.
STAT1 activator = increases IFN-gamma driven STAT1 reporter signal; NIH 3T3 STAT1-luciferase reporter, luminescence; 100% = IFN-gamma alone, no compound; activation (% of control), % at 5.5 µM; 200,000 tested, 2.6% active; AID 932;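 active = activation above the screen-wide mean activation plus 3 SD, cut at about 130% in these data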;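 also: raw ratio to IFN-gamma control signal so 100% means no change and 0% no light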
HSV replic up = HSV replication enhancement; HSV replication augmentation in cells, fold increase; 220,000 tested, 0.005% active; maximum fold increase; in the data active = maximum fold increase above about 1.5; tested in PC3 cells
STAT3 act = increases IL-6 driven STAT3 reporter signal; U3A cells, IL-6 STAT3-luciferase reporter, luminescence; 100% = signal with IL-6 EC80 alone; activation (% of control), % at 5.6 µM; 190,000 tested, 0.91% active;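 active = activation above the screen-wide mean of compound activation plus 3 SD, cut at about 130% in these data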;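 also: 0% = background luminescence of wells with medium and substrate only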
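Assay system – human STAT1-deficient U3A cells with stable STAT3-luciferase reporter · Also added – IL-6 (33 ng/mL) · Schedule – compound 1 h, then IL-6 6 h at 37 °C · Technique – reporter luminescence signal · Evaluation – % activation versus median of IL-6-stimulated wells · Benchmarks – IL-6-only wells as 100% reference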
Cl transport mod = modulates chloride dependent transport by human KCC2; B-score of Tl+ flux slope (higher = more flux/activation; lower = inhibition) at 10 µM; KCC2 cells, thallium flux FluoZin-2 fluorescence; 190,000 tested, 2.2% active; Q9H2X9; AID 1456;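 active = thallium flux slope and its plate-corrected score both differing from the plate sample mean at a set confidence after two filtering rounds, in either direction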;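 also: slope of fluorescence scaled to starting intensity during 10 to 20 s after thallium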
STAT3 inh-1 = inhibitors of IL-6 induced STAT3 signaling; 190,000 tested, 0.89% active; AID 862; U3A cells, IL-6 STAT3-luciferase reporter, luminescence; host cell line lacks STAT1; inhibition, % at 5.5 µM;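 active = inhibition above the mean inhibition across all screened compounds plus 3 SD, cut at about 44% in these data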;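 also: 0% = DMSO only wells and 100% = 100 µM nifuroxazide control wells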
STAT1 inh = inhibitors of IFN-gamma induced STAT1 signaling | NIH 3T3 STAT1-luciferase reporter, luminescence | inhibition, % at 5.5 µM | 200,000 tested, 0.35% active;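 active = inhibition above a set limit, the mean inhibition across all tested compounds plus 3 SD, cut at about 34% in these data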;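 also: 0% = IFN-gamma with DMSO and 100% = IFN-gamma with 300 µM nifuroxazide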
STAT3 inh-2 = STAT3 inhibition, confirmation assay; shares compounds with STAT3 inh-1; U3A cells, IL-6 STAT3 luciferase reporter, luminescence; cell line lacks STAT1; inhibition, % at 5.7 µM; 1,200 tested, 45% active; AID 1265;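 active = inhibition above the hit cutoff computed for the primary STAT3 screen, cut at about 44% in these data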;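 also: 0% = IL-6 plus DMSO and 100% = IL-6 plus nifuroxazide control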
NFkB inh 2 = NF-kappaB inhibition in STAT3 inhibitor counter-screen; inhibition, % at 5.7 µM; shares compounds with STAT3 inh-1; 1,200 tested, 36% active; HEK293T NF-kB luciferase reporter, TNF-alpha induced;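 active = inhibition above the mean of solvent-only control wells plus 3 SD, cutoff set per campaign, cut at about 13% in these data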;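 also: 0% = TNF-alpha with DMSO and 100% = TNF-alpha with MG high control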
STAT1 inh 2 = counter-screen for STAT3 inhibitors: STAT1 inhibition; NIH 3T3 STAT1-luciferase reporter, IFN-gamma induced, luminescence; inhibition, % at 5.7 µM; AID 1317; shares compounds with STAT3 inh-1; 1,200 tested, 27% active;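 active = inhibition above the mean plus 3 SD of solvent-only control wells, limit set per screening run, cut at about 16% in these data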;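 also: 0% = DMSO with IFN-gamma and 100% = nifuroxazide control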
Starred values were filed as active, the others as inactive; i = inactive; / = not tested or not shown.

SMILES	STAT1 activator	HSV replic up	STAT3 act	Cl transport mod	STAT3 inh-1	STAT1 inh	STAT3 inh-2	NFkB inh 2	STAT1 inh 2
CC(C)(C)C(=O)CC1(O)C(=O)N(Cc2ccccc2)c2ccccc21 (stereo unspecified)	94.3	i	101.5	0.63	5.8	6.2	/	/	/
Cc1nc2ccc(NC(=O)c3cc(S(=O)(=O)N(C)c4ccccc4)ccc3Cl)cc2s1	81.2	/	55.9	-1.4	54.7*	20.6	64.5*	26.1*	26.6*
CC(C(=O)N1CCCC1)N1CCN(c2ccccc2O)CC1 (stereo unspecified)	101.9	i	95.8	1.57	7.2	-2.6	/	/	/
CC(=O)Nc1ccc(SCC(=O)c2cc(C)n(-c3ccccc3)c2C)cc1	140.9*	i	61.0	-0.641	44.5*	-45.0	12.7	-45.8	-117.7
COc1ccc(C(=O)Nc2cccc(/C=C/c3nc4ccccc4c(=O)[nH]3)c2)cc1	/	i	/	0.447	/	/	/	/	/
COC(=O)c1ccc(-c2nc3cc(Cl)c(N)cc3s2)cc1	145.7*	i	24.9	/	86.8*	-48.1	68.8*	31.3*	-3.5
O=C(NS(=O)(=O)Oc1ccc(F)c(Cl)c1)OC[C@@H]1CCCN2CCCCC12 (stereo partly specified)	102.2	i	104.6	1.48	5.7	-4.2	/	/	/
Cc1nn(C)c(C)c1/C=C/C(=O)c1ccc(Cl)cc1Cl	76.2	i	45.9	-0.975	66.5*	24.6	64.6*	13.4*	16.0
N=c1cc(C2(O)CCCCC2)n2c(nc3ccccc32)s1	114.1	i	49.3	/	61.3*	-3.8	35.5	1.3	-70.4
Cc1c(NC(=O)c2cccs2)cccc1-c1nc2ccccc2s1	104.6	i	100.0	-1.41	2.2	-5.1	/	/	/
Cc1ccc2cc(C#N)c(NCCNC(=O)C3CC3)nc2c1C	92.7	/	57.8	/	55.6*	8.1	14.3	-4.3	-8.3
CCOc1ccc(/C=N/Nc2ccccn2)cc1	106.6	i	61.2	-0.387	49.5*	-8.3	6.8	-27.6	-112.4
CC(=O)c1ccc(NC(=O)C(C)Nc2ccc(Cl)cc2)cc1 (stereo unspecified)	97.0	i	99.4	0.337	5.4	3.0	/	/	/
CC(=O)Nc1ccc(-c2csc(Nc3ccc(Cl)cn3)n2)cc1	117.9	i	59.7	1.75	52.5*	-19.6	46.1*	5.0	-17.5
Cc1cc(OCC(=O)Nc2ccncc2)cc(C)c1Br	98.9	i	45.1	-0.311	67.7*	1.2	65.9*	-7.3	-13.6
N#CC1(c2nc3ccccc3[nH]2)CC1c1ccc2c(c1)OCO2 (stereo unspecified)	95.4	i	101.2	-1.97	3.5	5.0	/	/	/
N/C(Cc1nc2ccccc2s1)=N\O	/	i	/	0.427	/	/	/	/	/
N=c1c2c(n(Cc3ccc(Br)cc3)c3c1CCC3)CCCC2	83.4	i	48.0	-0.37	62.8*	18.8	48.7*	0.6	22.1*
Cc1ccc(C)c(C(=O)COC(=O)c2cccc(N3C(=O)c4c(C)nc5ccccc5c4C3=O)c2)c1	109.5	i	60.1	0.237	49.5*	-10.6	45.3*	29.3*	43.8*
CCCCc1ccc(Nc2ncnc3nc[nH]c23)cc1	92.8	/	62.6	/	51.8*	7.9	40.8	-18.2	2.2
CCCCn1c(-c2ccco2)nc2oc3ccccc3c(=O)c2c1=O	/	i	/	0.000376	/	/	/	/	/
O=C(O)COc1ccc(-c2nccc(-c3ccccn3)n2)cc1	86.0	i	64.5	-0.259	46.8*	14.8	37.8	15.2*	-0.2
N#Cc1cc(N)ccc1-n1cccc1	/	i	/	/	/	/	/	/	/
CC(C)OCCCNC(=O)c1ccc(Br)cc1	115.3	i	108.6	0.636	-5.1	-16.8	/	/	/
O=C(CSc1nc(-c2ccco2)cc(C(F)(F)F)n1)Nc1ccc(C(=O)N2CCCCC2)cc1	94.1	i	62.2	-0.504	50.4*	6.6	46.5*	14.8*	17.7*
SMILES	STAT1 activator	HSV replic up	STAT3 act	Cl transport mod	STAT3 inh-1	STAT1 inh	STAT3 inh-2	NFkB inh 2	STAT1 inh 2
O=C(CSc1ccc2ccccc2c1)Nc1ccncc1	94.4	/	61.3	-0.61	49.5*	6.1	44.6*	-2.6	-0.8
CCC(=O)Nc1cc2nn(-c3ccc(OC)cc3)nc2cc1C	133.4*	i	67.3	-0.4	43.7*	-35.0	40.2	-2.5	-51.4
CCC(=O)NC(=S)Nc1cccc(NC(=O)c2ccccc2)c1	96.0	i	91.5	1.4	16.5	2.3	/	/	/
O=C(OCCN1C(=O)c2cccc3c(N4CCOCC4)ccc(c23)C1=O)c1ccccc1Cl	91.1	/	63.4	i	44.4*	10.0	47.0*	16.3*	11.7
CC1(C)OCC(COC(=O)Nc2cccnc2)([N+](=O)[O-])CO1	101.7	i	100.1	1.33	7.5	-2.2	/	/	/
COc1cccc(N(C(=O)CCl)C(C(=O)NCCc2ccccc2)c2cccs2)c1 (stereo unspecified)	84.1	i	46.8	-1.15	62.7*	17.9	94.7*	21.7*	25.4*
Cc1nc2ccc(NS(=O)(=O)c3ccc4c(c3)OCCO4)cc2s1	78.1	i	40.8	0.0461	71.4*	23.8	66.7*	25.8*	28.2*
Clc1ccc(-c2nc(-c3ccccn3)no2)cc1Cl	106.3	i	45.1	-0.181	70.8*	-6.9	33.1	13.6*	-31.5
CC(C)C(=O)Nc1ccc(NC(=O)c2cccnc2)cn1	96.7	i	91.1	0.405	14.4	3.6	/	/	/
CC1CCCN(c2ccc(C(=O)NCc3cccs3)cn2)C1 (stereo unspecified)	111.9	i	96.3	-0.212	6.4	-12.9	/	/	/
O=C(Nc1nc(-c2ccccc2)cs1)c1ccc(N2CCOCC2)c([N+](=O)[O-])c1	86.1	i	38.2	-0.282	71.9*	15.3	77.2*	22.9*	16.5*
CN(C)CC(C)(C)CNC(=O)CC1C(=O)NCCN1Cc1ccc(-c2ccccc2)cc1 (stereo unspecified)	106.0	i	106.1	0.397	-2.3	-8.1	/	/	/
COc1ccc(F)cc1S(=O)(=O)N1CC(C)CC(C)C1 (stereo unspecified)	101.3	i	101.4	/	5.3	-1.4	/	/	/
